An excerpt weighted towards active compounds, which were near 1.1% of everything screened.
Rad51 HR inh = blocks human Rad51 in homologous recombination; Q06609; hRad51 DNA strand exchange, fluorescence dequenching; inhibition, % at 10 µM; hit rate 0.085% among 200,000;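 active = inhibition above 40% at the single screening dose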
Target sequence (Q06609 whole entry, looked up): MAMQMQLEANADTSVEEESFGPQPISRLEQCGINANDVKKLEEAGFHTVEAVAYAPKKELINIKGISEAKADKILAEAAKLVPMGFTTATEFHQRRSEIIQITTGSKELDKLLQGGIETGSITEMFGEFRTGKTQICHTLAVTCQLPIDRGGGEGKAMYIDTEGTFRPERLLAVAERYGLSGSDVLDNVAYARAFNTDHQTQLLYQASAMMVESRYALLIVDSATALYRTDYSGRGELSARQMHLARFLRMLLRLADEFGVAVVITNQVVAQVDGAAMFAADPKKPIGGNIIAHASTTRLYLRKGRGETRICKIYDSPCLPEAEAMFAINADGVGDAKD
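Assay system: Human Rad51 nucleoprotein filaments preassembled on unlabelled ssDNA | Reagent: Donor/quencher-labelled 47-bp dsDNA substrate | Doses: One concentration, 10 µM final | Times: 37 °C 15-min filament assembly, 30-min compound preincubation, 15-min exchange | Technique: Fluorescein emission 520 nm, excitation 485 nm | Benchmarks: Plate control and blank wells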
PMI act = phosphomannose isomerase (human) activation | purified human PMI, coupled resazurin fluorescence, 20 min; hits give high values; 1 = vehicle control, 0 substrate-free wells | activation factor at 20 µM | hit rate 0.005% among 190,000 | AID 1214;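 active = activation factor of 2 or more at 20 µM, relative to plate controls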
PMI act hi M6P = increases human PMI activity with near-saturating mannose 6-phosphate; P34949; hit rate 0.34% among 190,000; AID 1216; coupled PMI enzyme assay, resazurin fluorescence, 20 min; hits give high values; 1 = untreated enzyme, 0 = substrate-free blank; activation factor at 20 µM;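 active = activation factor of 2 or more at 20 µM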
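test system = human PMI in coupled enzyme assay | medium = HEPES-buffered pH 7.4 with magnesium and detergent | also added = 1.0 mM mannose-6-phosphate substrate with 0.22 mM NADP+ | compound = 20 µM single dose | times = 20 min incubation at room temperature | measured by = resorufin fluorescence (Ex 544/Em 590 nm) from resazurin via diaphorase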
m-calpain inh = blocks pig calpain II enzyme activity; inhibition, % at 16 µM; purified calpain II, fluorogenic peptide substrate, 30 min; hit rate 0.37% among 220,000;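 active = inhibition above about 50%, limit read from the data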
Efa HMGR inh = inhibitors of class II HMG-CoA reductase from Enterococcus faecalis; purified E. faecalis HMGR, NADPH absorbance 340 nm kinetic; inhibition, % at 10 µM; AID 1066; hit rate 0.41% among 190,000;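 active = inhibition above a set limit, the median over all tested compounds plus 3 SD, cut at about 9.5% in these data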;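 also: enzyme runs in reverse so mevalonate oxidation gives rising NADPH absorbance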
Numbers stand for hits; . = inactive; / = no result given.

SMILES	Rad51 HR inh	PMI act	PMI act hi M6P	m-calpain inh	Efa HMGR inh
O=C(Nc1ccc(Cl)cc1C(=O)N1CCOCC1)c1cccc([N+](=O)[O-])c1	/	.	.	.	.
COc1cccc(-c2nc(Cc3ccc(OC)c(OC)c3)no2)c1	.	.	.	.	.
CSc1ccccc1C(=O)NCCOc1cccc(C)c1	.	.	.	.	.
Cc1ccc(Oc2c(CO)c(-c3ccccc3)nn2C)cc1	.	.	.	.	.
CCCCCn1c(=O)c(-c2nc3ccccc3[nH]2)c(O)c2ccccc21	/	.	.	.	.
CCC(C)N=C1Sc2nc3ccc(C)cc3cc2CN1CCOC (stereo not given)	.	.	.	.	9.6
Cc1ccc(S(=O)(=O)N(CC(=O)N=Nc2c(O)[nH]c3ccccc23)c2ccc(C)c(C)c2)cc1	/	.	.	.	.
CO/C=C\C=C/c1nnn(-c2ccc(Cl)cc2)n1	.	.	.	.	.
CCOC(=O)c1ccc(S(=O)(=O)N2CCC(C(=O)O)CC2)cc1	.	.	.	.	.
CCCSc1nc2cc(C)c(C)cc2n1CC(C)O (stereo not given)	.	.	2.3	.	.
CC(C)NC(=S)NNC(=O)C12CC3CC(CC(C3)C1)C2	.	.	.	.	.
Cc1ccc(NC(=O)N(Cc2nc3ccccc3c(=O)[nH]2)Cc2cccs2)cc1	.	.	.	.	.
CC1CCC(NC(=O)CN(C)S(=O)(=O)c2cnc[nH]2)CC1 (stereo not given)	.	.	.	.	.
Cc1[nH][nH]c(=O)c1C(c1c(C)[nH][nH]c1=O)c1cn(Cc2ccc(Cl)c(Cl)c2)c2ccccc12	.	.	.	.	39
O=C1C(=O)N(Cc2ccccc2)C(=O)N1CCOc1ccccc1	/	.	.	.	.
C=CCOC(=O)C1=C(C)NC(=S)C(C#N)(CC=C)C1c1ccccc1Cl (stereo not given)	.	/	/	.	/
COCCNc1ccc(N2C(=O)C3CCCCC3C2=O)cc1[N+](=O)[O-] (stereo not given)	/	.	.	.	.
O=C1N=C(N2CCOCC2)S/C1=C/c1ccc(-c2ccc(F)cc2)o1	.	.	.	.	.
COc1ccc(Cc2noc(-c3ccccc3)n2)cc1OC	.	.	.	.	15
C=CCNc1ccc(N2C(=O)C3CCC(C)CC3C2=O)cc1[N+](=O)[O-] (stereo not given)	.	.	.	67	.
O=C(O)c1cccc(N/N=C/C2=C(Cl)c3cc(Cl)ccc3SC2)c1	.	.	2.5	58	.
Cc1ccc(C)c(S(=O)(=O)N=Nc2c(O)[nH]c3ccccc23)c1	.	.	2.1	.	.
O=C(O)c1ccc(COc2ccccc2/C=C2\NC(=O)N(Cc3ccc(F)cc3)C2=O)cc1	.	.	.	.	11
CCOc1ccc(-n2c(C)cc(/C=C3/C(=N)N4C(=NC3=O)SN=C4S(C)(=O)=O)c2C)cc1	.	.	2.1	.	.
CCOc1cc(/C=N/Nc2cccc(C(=O)O)c2)ccc1OC(=O)c1ccccc1	.	.	2.3	.	.
SMILES	Rad51 HR inh	PMI act	PMI act hi M6P	m-calpain inh	Efa HMGR inh
O=C(CSc1nc2ccccc2s1)Nc1ccc(Cl)c(C(=O)O)c1	.	.	2.3	.	.
CCn1cc(C(=O)NNC(=O)c2ccc(Cl)cc2)c(=O)c2ccc(C)nc21	.	.	.	.	.
Cc1c(NC2(c3nnnn3-c3ccc(Br)cc3)CCCCC2)c(=O)n(-c2ccccc2)n1C	.	.	.	.	23
C=CCN(c1ccc(F)cc1)S(=O)(=O)c1cc(C(=O)OCC(=O)N(C)C2CCS(=O)(=O)C2)ccc1Cl (stereo not given)	/	/	/	.	/
CCCCCCC(=O)N/N=C1\CCCc2ccccc21	.	.	.	.	.
COc1ccc(CNn2c(-c3ccccc3F)nc3ccccc3c2=O)cc1OC	.	.	.	.	.
O=C1C2CCCCC2C(=O)N1c1ccc(NC2CCCCC2)c([N+](=O)[O-])c1 (stereo not given)	.	.	.	61	.
COc1ccc(/C=C/C(=O)NC(=S)Nc2cc3oc4ccccc4c3cc2OC)cc1	.	.	.	62	.
Cc1nn(-c2cccc(C(F)(F)F)c2)c(Cl)c1/C=N/Nc1cccc(C(=O)O)c1	.	.	2.5	.	.
Oc1ccc(Br)cc1C=Nc1ccc(Cl)cc1	.	.	.	94	.
CCSc1cc(C2C(C#N)=C(N)OC(C)=C2C(=O)OC)c(C)o1 (stereo not given)	.	.	2	.	.
Cc1ccc(CNc2ccc3c(c2)ncn3C(C)(C)C)cc1	.	.	.	.	.
CCOC(=O)/C(=C/c1ccco1)NC(=O)c1ccc(Br)o1	/	.	.	.	.

Screening results from PubChem.
